In ChEMBL document CHEMBL4130454, “Anchimerically Activatable Antiviral ProTides” (ACS Med Chem Lett, 2017):
Calls of active or inactive are those of the source. No cut-off for these calls is given here.

Columns and labels:
dengue virus type 2 [1] = assay: Antiviral activity against Dengue virus 2 New Guinea assessed as inhibition of virus induced cytopathic effect by neutral red dye uptake assay; format: functional, organism-based
[2] = Cytotoxicity against African green monkey Vero cells assessed as decrease in cell viability after 72 hrs by neutral red dye uptake assay; format: cell-based; conditions: chlorocebus sabaeus
Procedure, shortened: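 Vero cells were exposed to a range of compound concentrations for 72 h. Viability was read by Neutral Red dye uptake, six replicates.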

dengue virus type 2 [3] = assay: Antiviral activity against Dengue virus 2 prototype 16681 infected in Vero cells assessed as inhibition of virus induced cytopathic effect by plaque assay; conditions: prototype 16681, Vero
dengue virus type 2 [4] = assay: Antiviral activity against Dengue virus 2 prototype 16681 infected in African green monkey Vero cells assessed as inhibition of viral RNA replication at 100 uM after 72 hrs by qPCR method; format: functional, organism-based
Procedure, shortened: (§1)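 Vero cells infected with DENV-2 (moi = 0.2), then treated with 100 μM compound, alone or together with 100 μM TrpGc (HINT1 inhibitor). After 72 h, supernatant RNA was extracted and viral progeny quantified by DENV-2-specific qPCR. Replication is expressed as percentage of the untreated infected control. Mean of four independent experiments.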

dengue virus type 2 [5] = assay: Antiviral activity against Dengue virus 2 prototype 16681 infected in African green monkey Vero cells assessed as inhibition of viral RNA replication at 100 uM after 72 hrs in presence of 100 uM of HINT1 inhibitor […] by qPCR method; format: functional, organism-based; procedure, shortened: as §1
[6] = Drug metabolism assessed as half life for ((2R,3R,4R,5R)-5-(2-amino-6-oxo-1,6-dihydro-9H-purin-9-yl)-3,4-dihydroxy-4-methyltetrahydrofuran-2-yl)methyl hydrogen (2-(1H-indol-3-yl)ethyl)phosphoramidate formation in HEPES buffer at pH 7.4 by RP-HPLC analysis; format: physicochemical
Procedure, shortened: (§2)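 Diester prodrug incubated at 37 °C in 20 mM HEPES buffer, pH 7.4 or pH 2.0. Removal of the 2-(methylthio)ethyl group, giving the monoester phosphoramidate, was followed over time by reversed-phase HPLC. The half-life was derived from the conversion time course.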

[7] = Drug metabolism assessed as half life for ((2R,3R,4R,5R)-5-(2-amino-6-oxo-1,6-dihydro-9H-purin-9-yl)-3,4-dihydroxy-4-methyltetrahydrofuran-2-yl)methyl hydrogen (2-(1H-indol-3-yl)ethyl)phosphoramidate formation in HEPES buffer at pH 2 by RP-HPLC analysis; format: physicochemical; procedure, shortened: as §2

Row | IC50 (dengue virus type 2 [3]) | t1/2 [6] | t1/2 [7] | SMILES | EC50 (dengue virus type 2 [1]) | CC50 at 72 h [2] | inhibition (dengue virus type 2 [4]) | inhibition (dengue virus type 2 [5])
1 | 8.14 µM |  |  | C[C@@]1(O)[C@H](O)[C@@H](CO)O[C@H]1n1cnc2c(=O)[nH]c(N)nc21 [2'-B-METHYL-GUANOSINE] | 13.6 µM | > 200 µM |  | 
2 | 6.84 µM |  |  | C[C@@]1(O)[C@H](O)[C@@H](COP(=O)(O)NCCc2c[nH]c3ccccc23)O[C@H]1n1cnc2c(=O)[nH]c(N)nc21 |  | > 200 µM | Active | inactive
3 |  |  |  | C[C@@]1(O)[C@H](O)[C@@H](CO)O[C@H]1n1cnc2c(N)ncnc21 | 4 µM |  |  | 
4 | 1.59 µM | 4.5 h | 3.78 h | CSCCOP(=O)(NCCc1c[nH]c2ccccc12)OC[C@H]1O[C@@H](n2cnc3c(=O)[nH]c(N)nc32)[C@](C)(O)[C@@H]1O (some centres undefined) |  | > 200 µM | Active | inactive
